Screening data (PubChem)
Sampled rows, rich in hits. Any-hit rate of the full collection: about 2.2%.
RBBP9 inh = human RBBP9 hydrolase inhibition; 220,000 compounds, 0.2% hits; AID 1515; O75884; inhibition, % at 7.94 µM; recombinant RBBP9, FP-Rh probe fluorescence polarization;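 active = inhibition above the campaign mean of all tested compounds plus 3 SD, cut at about 14% in these data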;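 note: plate controls were DMSO wells with RBBP9 for no effect and wells lacking RBBP9 protein for full effect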
Target sequence (O75884 whole entry, looked up): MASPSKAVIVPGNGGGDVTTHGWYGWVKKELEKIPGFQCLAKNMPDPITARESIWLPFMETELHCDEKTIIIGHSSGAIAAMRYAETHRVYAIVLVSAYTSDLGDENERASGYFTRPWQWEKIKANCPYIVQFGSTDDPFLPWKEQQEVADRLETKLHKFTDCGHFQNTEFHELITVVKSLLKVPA
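Material: RBBP9 protein. Amount: RBBP9 at 2.5 µM in dispensed solution, before mixing. Schedule: 30 min then 45 min, 25 °C. Medium: Tris buffer pH 8.0, NaCl, Pluronic. Measured by: fluorescence polarization. Measure: percent inhibition from mP, scaled between DMSO and no-protein wells. Replication: one well per compound.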
Insulin prom up = MIN6 insulin promoter up-regulation; MIN6 insulin promoter-GFP reporter, high-content imaging; hits give high values; z-score at 5 µM; 190,000 compounds, 0.3% hits;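 active = z-score above 3 at 5 µM with at least 500 cells counted in the well; inconclusive = wells under 500 cells, flagged as cytotoxic or low count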
Insulin prom inh = TRM-6 insulin promoter activity inhibition; TRM-6 cells, insulin promoter-eGFP reporter, imaging; reporter expression induced with tamoxifen; inhibition, % at 2 µM; AID 1273; 130,000 compounds, 0.9% hits;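 active = inhibition above the mean plus 3 SD, with well images judged a real hit on visual review, cut at about 60% in these data, passing the limit was not always enough; inconclusive = inhibition over the cutoff but images rejected on review; inactive = inhibition not above the cutoff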
Mdm2 ligase inh = inhibitors of human Mdm2 E3 ubiquitin ligase; cell-based MDM2 ubiquitination luciferase reporter, 2 h; 0 = plate control, 100 = twice control, blank-subtracted; signal enhancement, % at 5 µM; 210,000 compounds, 0.11% hits; AID 1230;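 active = signal enhancement of 30% or more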;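 note: luminescence tracks abundance of the self-degrading MDM2-luciferase fusion protein; higher signal means inhibition of MDM2 E3 ligase activity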
Target sequence (Q00987 whole entry, looked up, the tested form may be a part): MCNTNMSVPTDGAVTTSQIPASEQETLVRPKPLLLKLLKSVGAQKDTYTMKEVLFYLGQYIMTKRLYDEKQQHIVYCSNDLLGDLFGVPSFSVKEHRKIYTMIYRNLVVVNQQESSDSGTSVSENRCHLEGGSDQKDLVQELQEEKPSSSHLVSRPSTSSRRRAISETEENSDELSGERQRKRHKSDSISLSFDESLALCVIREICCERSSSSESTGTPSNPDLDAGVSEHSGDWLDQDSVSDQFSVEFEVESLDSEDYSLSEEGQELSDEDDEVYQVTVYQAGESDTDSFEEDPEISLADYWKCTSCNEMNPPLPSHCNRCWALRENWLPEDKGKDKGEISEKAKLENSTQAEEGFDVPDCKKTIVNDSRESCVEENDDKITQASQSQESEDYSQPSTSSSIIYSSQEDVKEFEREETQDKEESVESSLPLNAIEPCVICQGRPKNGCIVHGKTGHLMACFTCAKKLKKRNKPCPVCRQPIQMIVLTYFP
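Assay system: mammalian cells stably expressing self-ubiquitinating, self-degrading MDM2 E3–luciferase fusion. Quantity: 2000 cells in each well. Medium: DMEM culture medium. Compound dosing: single-point 5 µM. Timing: cell settling 4 h, compound treatment 2 h, both 37 °C. Technique: luciferase luminescence. Read-out basis: percent signal gain over controls, blank-subtracted. Benchmarks: plate controls and plate blanks.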
Wee1 degr inh = human Wee1 degradation inhibition, primary screen; P30291; HeLa Luc-Wee1K328M stability, luciferase luminescence; 100% = proteasome inhibitor MG132 effect; reporter increase, % at 5 µM; 220,000 compounds, 1.2% hits; AID 1321;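 active = activation above the mean of all tested compounds plus 3 SD, set per screening run, cut at about 8.8% in these data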;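 note: cells exposed to compound for 20 h before luminescence read; 0% = DMSO alone and 100% = MG132 at 30 µM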
Hsp70 activator = Hsp70 transcriptional activation, primary screen | HeLa Hsp70 promoter luciferase reporter, luminescence; scaled: vehicle 0, proteasome-inhibitor control 100% | activation, % at 10 µM | 200,000 compounds, 0.04% hits;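 active = activation above the mean across all tested compounds plus 3 SD, cutoff set per campaign, cut at about 5.5% in these data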;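 note: 100% = MG132 at 30 µM as the positive control and 0% = DMSO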
Numbers without * were called inactive; i = inactive; ? = inconclusive; nt = not tested or not shown.

SMILES | RBBP9 inh | Insulin prom up | Insulin prom inh | Mdm2 ligase inh | Wee1 degr inh | Hsp70 activator
CCCCc1ccc(NC(=O)N2CCNC(=O)C2CC(=O)Nc2ccsc2C(=O)OC)cc1 (stereo not given) | -5.7 | -0.78 | nt | 3.3 | -1.7 | nt
O=C(/C=C/c1ccc2ccccc2n1)c1cc(Br)ccc1O | 2.1 | 4.36* | nt | -3.1 | -0.3 | nt
CCOc1ccccc1NC(=O)c1ccc(S(=O)(=O)N2CCOCC2)cc1 | -1.3 | 0.67 | nt | nt | 10.6* | -0.1
CC(C)C(=O)NC(=S)Nc1ccccc1N1CCN(C(=O)c2ccccc2)CC1 | -6.9 | 0.29 | nt | -23.5 | 10.4* | 0.1
COc1cc(C=O)ccc1OCCCOc1ccc([N+](=O)[O-])cc1 | 0.3 | -0.44 | -19.4 | nt | 9.9* | 0.0
O=c1cc2oc3cc(O)c(O)cc3c(-c3ccccc3O)c-2cc1O | 13.5 | 15.3* | nt | -11.4 | 3.0 | nt
O=[N+]([O-])c1ccc(NCCNCCOc2nonc2-c2ccccc2)c([N+](=O)[O-])c1 | 2.8 | 0.46 | -5.6 | -13.3 | 1.7 | -0.3
CC(C)OCCCNC(=O)C(C)Oc1ccccc1 (stereo not given) | 0.8 | -0.55 | -26.7 | -24.5 | -2.1 | 0.4
Cc1cc2nnc(SCc3ccccc3)n2c(N)n1 | -2.1 | -0.36 | 50.0 | -6.3 | 2.8 | -0.3
FC(F)(F)c1cccc(NC(=S)Nc2cccc(NC(=S)Nc3cccc(C(F)(F)F)c3)n2)c1 | -23.1 | -1.06 | nt | -4.6 | -2.9 | nt
COc1ccc(S(=O)(=O)N2CCOCC2)cc1NC(=O)CSc1nnc2c(n1)[nH]c1ccccc12 | -12.8 | -0.94 | nt | nt | -0.3 | nt
COCCOc1nc2c(c(=O)n(C)c(=O)n2C)n1Cc1cccc(OC)c1 | 3.6 | nt | -37.9 | -11.7 | -1.1 | -0.3
COc1ccc(NC(=O)CN2CCCCC2)cc1 | 3.0 | nt | -207.4 | -5.2 | 0.9 | 3.1
CCCC(=O)NC(=S)Nc1ccc(Cl)cn1 | -0.5 | 1.05 | 83.3* | -8.3 | 4.8 | 0.0
CCNc1nc(N)c(C(=O)c2ccc(Cl)s2)s1 | -3.7 | 0.02 | 20.0 | -33.8 | 10.3* | 0.5
CCOc1ccc(/C=N/n2c(C)nnc2C)cc1OC | -0.3 | 0.03 | nt | 0.7 | -2.6 | -0.1
O=C(/C=C/c1cccc([N+](=O)[O-])c1)n1cnc2ccccc21 | -2.6 | 0.16 | -46.7 | 49.2* | 0.8 | 0.1
CCOC(=O)c1ccc(NS(=O)(=O)c2cnc[nH]2)cc1 | -6.1 | 0.18 | nt | -13.1 | 11.3* | -0.3
COc1cc2c(cc1OC)-c1cc(OCc3ccccc3Cl)nc(=O)n1CC2 | -0.1 | 0.22 | 65.6* | -14.4 | 0.1 | -0.3
Cc1cc(Oc2ccccc2)nc(N)n1 | -4.9 | -0.44 | -123.8 | -4.7 | -0.2 | -0.1
CCOc1ccc(NC(=O)C(Cc2ccccc2)NC(=O)C2CCCCC2)cc1 (stereo not given) | 0.7 | -0.13 | 35.7 | 9.4 | -0.6 | -0.3
Cc1onc(-c2ccccc2)c1C(=O)Nc1ccc(S(=O)(=O)N2CCCC2)cc1 | -11.1 | -1.38 | 77.8* | 3.1 | -0.4 | -0.3
CCS(=O)(=O)c1ccc(O)c(N2C(=O)C3C4C=CC(C4)C3C2=O)c1 (stereo not given) | -5.9 | 0.58 | -15.2 | -10.0 | 0.8 | -0.2
C=CCn1cnc2c(c1=O)c1nc3ccccc3nc1n2-c1ccccc1 | nt | 0.67 | nt | nt | nt | nt
CN(C)S(=O)(=O)c1cc(NC(=O)CNCCN2CCOCC2)ccc1Cl | -3.0 | -0.23 | nt | -6.8 | 0.3 | nt
SMILES | RBBP9 inh | Insulin prom up | Insulin prom inh | Mdm2 ligase inh | Wee1 degr inh | Hsp70 activator
FC(F)(F)c1cnc2c(-c3ccccc3)n[nH]c2c1 | -8.5 | -0.06 | 53.9 | -13.8 | 1.0 | -0.1
COc1ccc(-c2nsc(SCC(=O)Nc3ccc4c(c3)OCO4)n2)cc1 | 1.5 | 0.68 | 4.0 | 31.9* | 0.4 | 0.2
COc1cccc(CNC(=O)Cn2ncc3c(=O)oc4ccccc4c32)c1 | 3.7 | -0.97 | nt | -9.9 | 0.7 | nt
O=C1c2nc3ccccn3c2C(=O)N1Cc1ccccc1 | -0.4 | 1.96 | 64.3 | -11.9 | -3.3 | -0.2
COc1cc([N+](=O)[O-])ccc1NC(=O)CN1CCN(C(=O)c2ccco2)CC1 | -3.0 | nt | -28.2 | -12.8 | 2.2 | -0.1
CNC(=O)c1ccc(-c2sc3nc(N4CCOCC4)c4c(c3c2N)CC(C)(C)OC4)o1 | -4.0 | 3.23* | -25.7 | -27.9 | -0.3 | 0.0
Cc1nn(-c2ccccc2)c(N)c1C1(O)C(=O)N(C(C)C)c2ccccc21 (stereo not given) | -7.4 | 0.03 | -37.5 | -3.0 | -2.6 | -0.3
O=C(COc1ccccc1)Nc1nccs1 | -2.3 | nt | 19.1 | -28.0 | 9.6* | 0.0
O=C(O)CCN1CCc2ccccc2C1c1cccs1 (stereo not given) | -5.3 | -0.6 | 61.1 | 7.2 | 0.1 | -0.3
Cc1cc(SCCOc2ccccc2)nc(N)n1 | -1.6 | 3.13* | 48.6 | -5.2 | -2.2 | 0.4
CCOC(=O)C1(C)/C(=N/Nc2ccc(S(N)(=O)=O)cc2)C(=O)C(=O)N1c1ccccc1 (stereo not given) | 4.1 | 0.45 | 27.8 | -12.6 | 0.0 | -0.1
O=C(/C=C/c1ccco1)Nc1cccc(C(=O)Nc2ccccc2C(=O)O)c1 | -19.8 | 0.97 | nt | -4.3 | 10.5* | nt
Cc1ccc(NCc2cccnc2)c(Br)c1 | -4.4 | 0.37 | 66.7* | -17.4 | 0.0 | -0.1
COc1cc(NC(=O)c2cnc(N)s2)cc(C(=O)Nc2cccc(C(F)(F)F)c2)c1 | nt | -0.45 | nt | 32.0* | nt | nt
Cc1ccc2oc(C(=O)Nc3c(C)n(C)n(-c4ccccc4)c3=O)c(C)c2c1 | -6.5 | nt | 45.5 | nt | 0.9 | 0.1
COC(=O)c1ccc(C2C(C#N)=C(N)Oc3cc(C)n(C)c(=O)c32)cc1 (stereo not given) | 5.2 | 0.27 | 76.3* | -13.6 | 0.8 | -0.1
COc1ccc(Nc2oc(-c3ccc(F)cc3)nc2C#N)cc1 | -7.2 | -0.83 | nt | -4.9 | 9.3* | nt
Cc1nc2ccccc2c(=O)n1NC(=O)c1ccc([N+](=O)[O-])cc1 | -5.2 | 0.32 | 55.6 | 7.4 | 2.0 | -0.3
COC(=O)C1=C(C)N(c2ccc(OC)c(OC)c2)C(=O)/C1=C\c1ccco1 | 2.5 | -0.24 | -5.9 | -2.8 | 8.9* | -0.3
Oc1ccc(/C=N/Nc2nc(-c3ccc(Cl)cc3)cc(C(F)(F)F)n2)cc1 | -5.8 | nt | nt | -6.8 | 10.5* | -0.5
Clc1ccc(-c2cn3c(n2)CCC3)cc1 | -6.1 | -0.19 | nt | -1.6 | 9.4* | 0.0
Cn1c(N/N=C/c2cc3ccccc3nc2Cl)nc2ccccc21 | -3.1 | nt | 36.4 | -57.3 | 2.7 | -0.2
CCCn1c(N)c(N2CCCCC2)c(=O)n(CC(=O)Nc2ccc(OC(F)(F)F)cc2)c1=O | -4.0 | 0.2 | 2.6 | -16.5 | 0.1 | 0.2
O=C(CN1C(=O)c2ccccc2C1=O)Nc1sc2c(c1C(=O)NCc1ccco1)CCCC2 | -7.0 | 0.54 | 92.3* | 10.0 | 2.0 | -0.3
Cc1cccc(OCCCC(=O)Nc2ccc(Br)cc2)c1 | -3.9 | -0.23 | 3.6 | -2.5 | 1.1 | 0.0
